According to ChEMBL document CHEMBL5154713, “Illuminating a Dark Kinase: Structure-Guided Design, Synthesis, and Evaluation of a Potent Nek1 Inhibitor and Its Effects on the Embryonic Zebrafish Pronephros” (J Med Chem, 2022):
≈ marks a conversion by molar mass, not a printed value.

Assays:
[1] = molecular target: Inhibitor of nuclear factor kappa-B kinase subunit beta (Homo sapiens) (UniProt O14920); experiment: Inhibition of recombinant human full length IKKbeta assessed as residual activity at 1 uM using peptide as substrate incubated for 40 mins in presence of [gamma 33P]-ATP by radiometric scintillation counting assay relative to control
How it was run: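 Eurofins KinaseProfiler radiometric panel, compound at 1 μM, ATP at 10 μM or within 15 μM of apparent Km. For Nek1 (1−505): 8 mM MOPS pH 7.0, 0.2 mM EDTA, 250 μM peptide, 10 mM Mg acetate, [γ-33P]-ATP, 40 min at room temperature. Stopped with 0.5% phosphoric acid, filtermat spotting, scintillation counting. Mean of two independent experiments.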

[2] = molecular target: Glycogen synthase kinase-3 beta (Homo sapiens) (UniProt P49841); experiment: Inhibition of human GSK3beta (2 to end residues) assessed as residual activity using YRRAAVPPSPSLSRHSSPHQS(p) EDEEE as substrate at 1 uM incubated for 40 mins in presence of [gamma 33P]-ATP by radiometric scintillation counting assay relative to control
How it was run: (§1)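 Commercial radiometric panel of 50 kinases. Each recombinant human kinase was tested at a single compound concentration of 1 μM. ATP was set within 15 μM of the apparent Km for ATP for each kinase. Residual activity is relative to control and is the mean of two independent experiments.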

[3] = molecular target: Protein-tyrosine kinase 6 (Homo sapiens) (UniProt Q13882); experiment: Inhibition of recombinant full length human BRK assessed as residual activity at 1 uM using poly(Glu, Tyr) 4:1 as substrate incubated for 40 mins in presence of [gamma-33ATP] by scintillation counting based radiometry assay relative to control; how it was run: as §1
[4] = system: RAF proto-oncogene serine/threonine-protein kinase (Homo sapiens), P04049 [Y340D,Y341D]; experiment: Inhibition of human c-Raf (Raf-1) Y340D/Y341D mutant (306 to end) as residual activity at 1 uM using inactive MEK1 as substrate incubated for 40 mins in presence of [gamma 33P]-ATP by radiometric scintillation counting assay relative to control; how it was run: as §1
[5] = molecular target: Protein kinase C alpha type (Homo sapiens) (UniProt P17252); experiment: Inhibition of recombinant human full length PKCalpha assessed as residual activity at 1 uM using histone H1 as substrate measured after 40 mins in presence of [gamma33P]ATP by radiometric scintillation counting method relative to control; how it was run: as §1
[6] = molecular target: Calcium/calmodulin-dependent protein kinase kinase 2 (Homo sapiens) (UniProt Q96RR4); experiment: Inhibition of human full length CAMKK2 assessed as residual activity at 1 uM using calmodulin as substrate incubated for 40 mins in presence of [gamma 33P]-ATP by radiometric scintillation counting assay relative to control; how it was run: as §1
[7] = molecular target: Casein kinase I isoform gamma-1 (Homo sapiens) (UniProt Q9HCP0); experiment: Inhibition of recombinant human CK1gamma1 (25 to 355 residues) assessed as residual activity at 1 uM using KRRRALS(p)VASLPGL as substrate measured after 40 mins in presence of [gamma33P]ATP by radiometric scintillation counting method relative to control; how it was run: as §1
[8] = molecular target: Tyrosine-protein kinase receptor TYRO3 (Homo sapiens) (UniProt Q06418); experiment: Inhibition of human RSE (451 to end residues) assessed as residual activity at 1 uM using KVEKIGEGTYGVVYK as substrate measured after 40 mins in presence of [gamma33P]ATP by radiometric scintillation counting method relative to control; how it was run: as §1
[9] = molecular target: Protein kinase C eta type (Homo sapiens) (UniProt P24723); experiment: Inhibition of recombinant human full length PKCeta (2 to end residues) assessed as residual activity at 1 uM using ERMRPRKRQGSVRRRV as substrate incubated for 40 mins in presence of [gamma-33P]-ATP by scintillation counting method relative to control; how it was run: as §1
[10] = molecular target: Phosphatidylinositol 4,5-bisphosphate 3-kinase catalytic subunit gamma isoform (Homo sapiens) (UniProt P48736); experiment: Inhibition of human full length PI3Kgamma assessed as residual activity at 1 uM using phosphatidylinositol-4, 5-bisphosphate as substrate incubated for 40 mins in presence of ATP by HTRF assay relative to control
[11] = molecular target: Serine/threonine-protein kinase Nek7 (Homo sapiens) (UniProt Q8TDX7); experiment: Inhibition of recombinant human NEK7 (2 to end residues) assessed as residual activity at 1 uM using FLAKSFGSPNRAYKK as substrate measured after 40 mins in presence of [gamma33P]ATP by radiometric scintillation counting method relative to control; how it was run: as §1
[12] = molecular target: Phosphatidylinositol 4,5-bisphosphate 3-kinase catalytic subunit delta isoform (Homo sapiens) (UniProt O00329); experiment: Inhibition of human full length recombinant PI3Kdelta assessed as residual activity at 1 uM using phosphatidylinositol 4,5-bisphosphate as substrate incubated for 40 mins in presence ofATP by HTRF assay relative to control
[13] = molecular target: Serine/threonine-protein kinase Nek2 (Homo sapiens) (UniProt P51955); experiment: Inhibition of human full length recombinant NEK2 assessed as residual activity at 1 uM using poly(Glu, Tyr) 4:1 as substrate incubated for 40 mins in presence of [gamma 33P]-ATP by radiometric scintillation counting assay relative to control; how it was run: as §1
[14] = molecular target: Mitogen-activated protein kinase kinase kinase 5 (Homo sapiens) (UniProt Q99683); experiment: Inhibition of recombinant human ASK1 (649 to 946 residues) assessed as residual activity at 1 uM using myelin basic protein as substrate measured after 40 mins in presence of [gamma33P]ATP by radiometric scintillation counting method; how it was run: as §1
[15] = molecular target: MAP kinase-activated protein kinase 5 (Homo sapiens) (UniProt Q8IW41); experiment: Inhibition of human full length PRAK assessed as residual activity at 1 uM using KKLRRTLSVA as substrate incubated for 40 mins in presence of [gamma 33P]-ATP by radiometric scintillation counting assay relative to control; how it was run: as §1
[16] = Solubility of the compound in E3 medium with DMSO incubated for 24 hrs by DAD-HPLC based shake flask method; type: physicochemical
How it was run: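 Shake-flask solubility: saturated solution in E3-medium shaken 24 h at 25 °C, then HPLC-DAD at 280 nm. Concentration read by interpolation from a calibration series of 1–100 μM standards in acetonitrile, prepared from a 10 mM DMSO stock. Triplicate.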

[17] = Toxicity in wild-type Zebrafish embryos assessed as effect on normal eye development at 0.05 to 30 uM measured upto 120 hrs; design: species or system Danio rerio; conditions: in vivo, dose 0.05-30 µM
How it was run: (§2)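 Wild-type embryos, 15 per group with intact chorions, dosed at 6 hpf with 0.05–30 μM final concentrations in E3, diluted from a DMSO stock. Survival checked every 24 h by heartbeat over 120 h, and phenotypes assessed visually. At least triplicate, 5 replicates at 30 μM.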

[18] = Toxicity in wild-type Zebrafish embryos assessed as effect on ordinary heartbeat at 0.05 to 30 uM measured upto 120 hrs; design: species or system Danio rerio; conditions: in vivo, dose 0.05-30 µM; how it was run: as §2

Sequence of Protein-tyrosine kinase 6 (Homo sapiens) (Q13882 whole entry, looked up): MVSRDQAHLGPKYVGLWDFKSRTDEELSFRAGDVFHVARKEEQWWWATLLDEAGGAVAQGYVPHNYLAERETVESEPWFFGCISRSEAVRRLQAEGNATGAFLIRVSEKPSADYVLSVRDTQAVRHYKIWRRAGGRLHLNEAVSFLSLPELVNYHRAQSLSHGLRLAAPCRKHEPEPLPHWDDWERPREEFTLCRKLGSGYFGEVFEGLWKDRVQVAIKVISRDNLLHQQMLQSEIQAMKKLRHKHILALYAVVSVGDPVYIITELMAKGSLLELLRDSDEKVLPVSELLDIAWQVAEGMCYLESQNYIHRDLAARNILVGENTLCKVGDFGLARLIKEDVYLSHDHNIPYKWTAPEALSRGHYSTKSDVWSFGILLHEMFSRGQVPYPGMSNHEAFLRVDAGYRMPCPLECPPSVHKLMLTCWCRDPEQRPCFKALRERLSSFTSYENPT
Sequence of MAP kinase-activated protein kinase 5 (Homo sapiens) (Q8IW41 whole entry): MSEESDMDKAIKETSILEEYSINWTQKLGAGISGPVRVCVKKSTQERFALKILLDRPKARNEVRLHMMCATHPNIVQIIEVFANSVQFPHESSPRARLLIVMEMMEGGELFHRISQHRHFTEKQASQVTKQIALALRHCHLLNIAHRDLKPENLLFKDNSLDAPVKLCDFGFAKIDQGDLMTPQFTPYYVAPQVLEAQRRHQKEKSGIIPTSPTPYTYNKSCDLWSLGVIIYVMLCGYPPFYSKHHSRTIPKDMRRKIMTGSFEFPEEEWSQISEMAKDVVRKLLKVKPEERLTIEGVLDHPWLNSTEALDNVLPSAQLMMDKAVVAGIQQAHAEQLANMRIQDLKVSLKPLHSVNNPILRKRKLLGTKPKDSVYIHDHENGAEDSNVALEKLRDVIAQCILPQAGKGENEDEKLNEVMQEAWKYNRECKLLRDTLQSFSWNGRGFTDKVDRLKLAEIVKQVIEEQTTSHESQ
Sequence of Casein kinase I isoform gamma-1 (Homo sapiens) (Q9HCP0 whole entry, looked up, the tested form may be a part, canonical isoform): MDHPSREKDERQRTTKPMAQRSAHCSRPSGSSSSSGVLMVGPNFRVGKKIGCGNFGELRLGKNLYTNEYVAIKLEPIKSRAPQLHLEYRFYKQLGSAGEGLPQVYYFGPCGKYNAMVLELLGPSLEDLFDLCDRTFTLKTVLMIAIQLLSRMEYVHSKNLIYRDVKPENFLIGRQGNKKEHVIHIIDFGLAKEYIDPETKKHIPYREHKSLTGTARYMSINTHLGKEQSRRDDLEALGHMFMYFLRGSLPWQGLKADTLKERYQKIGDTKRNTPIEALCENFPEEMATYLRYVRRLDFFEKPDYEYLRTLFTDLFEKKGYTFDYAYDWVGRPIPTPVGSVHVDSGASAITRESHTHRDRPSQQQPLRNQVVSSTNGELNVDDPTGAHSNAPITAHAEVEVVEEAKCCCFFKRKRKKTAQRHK
Sequence of Protein kinase C eta type (Homo sapiens) (P24723 whole entry, canonical isoform): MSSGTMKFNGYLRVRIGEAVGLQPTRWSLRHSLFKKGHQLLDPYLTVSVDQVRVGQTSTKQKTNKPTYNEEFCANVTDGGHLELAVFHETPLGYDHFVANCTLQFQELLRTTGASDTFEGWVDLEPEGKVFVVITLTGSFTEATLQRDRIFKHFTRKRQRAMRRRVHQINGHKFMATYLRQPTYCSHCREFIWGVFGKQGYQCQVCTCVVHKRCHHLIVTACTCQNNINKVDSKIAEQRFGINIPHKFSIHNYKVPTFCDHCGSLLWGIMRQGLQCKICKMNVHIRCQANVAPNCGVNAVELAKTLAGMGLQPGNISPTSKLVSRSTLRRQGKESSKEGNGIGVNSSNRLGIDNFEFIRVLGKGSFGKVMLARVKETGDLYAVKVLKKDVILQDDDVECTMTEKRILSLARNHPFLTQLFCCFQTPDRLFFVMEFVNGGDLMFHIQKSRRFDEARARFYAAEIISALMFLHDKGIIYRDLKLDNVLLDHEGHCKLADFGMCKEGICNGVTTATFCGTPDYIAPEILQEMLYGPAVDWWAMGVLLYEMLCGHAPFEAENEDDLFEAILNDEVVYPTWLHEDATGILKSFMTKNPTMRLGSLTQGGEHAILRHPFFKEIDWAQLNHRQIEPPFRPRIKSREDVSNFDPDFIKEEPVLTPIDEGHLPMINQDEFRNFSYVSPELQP
Sequence of Glycogen synthase kinase-3 beta (Homo sapiens) (P49841 whole entry, looked up): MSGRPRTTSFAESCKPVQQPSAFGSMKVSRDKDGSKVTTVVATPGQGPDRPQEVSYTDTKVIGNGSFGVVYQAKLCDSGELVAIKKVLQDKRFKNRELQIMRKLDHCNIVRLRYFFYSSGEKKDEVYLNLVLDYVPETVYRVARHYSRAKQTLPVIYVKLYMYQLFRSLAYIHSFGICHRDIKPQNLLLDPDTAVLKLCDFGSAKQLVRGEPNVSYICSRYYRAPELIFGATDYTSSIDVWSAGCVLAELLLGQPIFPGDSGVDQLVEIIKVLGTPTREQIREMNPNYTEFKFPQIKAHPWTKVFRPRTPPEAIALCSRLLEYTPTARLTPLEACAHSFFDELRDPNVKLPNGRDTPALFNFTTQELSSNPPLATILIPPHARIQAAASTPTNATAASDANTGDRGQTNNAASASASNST
Sequence of Serine/threonine-protein kinase Nek7 (Homo sapiens) (Q8TDX7 whole entry, looked up, canonical isoform): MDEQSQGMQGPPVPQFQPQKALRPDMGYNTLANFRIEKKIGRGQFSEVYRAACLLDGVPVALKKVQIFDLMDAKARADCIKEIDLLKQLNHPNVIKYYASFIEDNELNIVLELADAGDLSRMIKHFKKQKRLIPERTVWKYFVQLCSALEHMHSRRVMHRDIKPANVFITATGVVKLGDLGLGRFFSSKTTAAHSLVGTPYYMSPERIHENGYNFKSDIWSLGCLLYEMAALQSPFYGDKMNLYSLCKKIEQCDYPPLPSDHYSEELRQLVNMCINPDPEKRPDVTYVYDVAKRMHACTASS
Sequence of Phosphatidylinositol 4,5-bisphosphate 3-kinase catalytic subunit delta isoform (Homo sapiens) (O00329 whole entry, canonical isoform): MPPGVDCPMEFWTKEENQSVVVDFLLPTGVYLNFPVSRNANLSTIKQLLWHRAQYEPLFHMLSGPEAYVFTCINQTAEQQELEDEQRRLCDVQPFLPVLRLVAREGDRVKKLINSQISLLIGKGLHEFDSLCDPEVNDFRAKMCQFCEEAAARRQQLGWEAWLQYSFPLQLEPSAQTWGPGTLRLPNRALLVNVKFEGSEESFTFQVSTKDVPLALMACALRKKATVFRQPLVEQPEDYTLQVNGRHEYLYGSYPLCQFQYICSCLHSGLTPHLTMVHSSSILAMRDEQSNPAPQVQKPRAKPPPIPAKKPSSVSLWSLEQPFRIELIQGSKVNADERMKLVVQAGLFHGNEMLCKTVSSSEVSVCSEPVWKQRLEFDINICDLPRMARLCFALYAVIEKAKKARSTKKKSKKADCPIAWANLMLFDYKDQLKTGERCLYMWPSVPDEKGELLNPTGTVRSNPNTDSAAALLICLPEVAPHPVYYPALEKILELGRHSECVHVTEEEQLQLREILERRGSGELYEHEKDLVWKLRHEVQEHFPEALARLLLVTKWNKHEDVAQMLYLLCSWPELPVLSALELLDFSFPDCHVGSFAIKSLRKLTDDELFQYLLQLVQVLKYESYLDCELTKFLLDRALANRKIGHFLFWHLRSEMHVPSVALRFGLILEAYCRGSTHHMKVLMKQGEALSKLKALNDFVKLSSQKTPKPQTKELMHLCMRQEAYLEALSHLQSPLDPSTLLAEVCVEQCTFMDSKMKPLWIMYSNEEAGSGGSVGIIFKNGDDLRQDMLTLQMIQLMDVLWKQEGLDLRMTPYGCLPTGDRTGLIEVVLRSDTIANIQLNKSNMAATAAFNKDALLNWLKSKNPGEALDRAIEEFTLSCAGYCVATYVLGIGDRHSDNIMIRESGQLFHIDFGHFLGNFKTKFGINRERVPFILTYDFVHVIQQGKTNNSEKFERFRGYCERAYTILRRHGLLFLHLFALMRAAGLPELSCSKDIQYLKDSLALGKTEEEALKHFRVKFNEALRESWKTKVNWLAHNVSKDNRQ
Sequence of Serine/threonine-protein kinase Nek2 (Homo sapiens) (P51955 whole entry, the tested form may be a part): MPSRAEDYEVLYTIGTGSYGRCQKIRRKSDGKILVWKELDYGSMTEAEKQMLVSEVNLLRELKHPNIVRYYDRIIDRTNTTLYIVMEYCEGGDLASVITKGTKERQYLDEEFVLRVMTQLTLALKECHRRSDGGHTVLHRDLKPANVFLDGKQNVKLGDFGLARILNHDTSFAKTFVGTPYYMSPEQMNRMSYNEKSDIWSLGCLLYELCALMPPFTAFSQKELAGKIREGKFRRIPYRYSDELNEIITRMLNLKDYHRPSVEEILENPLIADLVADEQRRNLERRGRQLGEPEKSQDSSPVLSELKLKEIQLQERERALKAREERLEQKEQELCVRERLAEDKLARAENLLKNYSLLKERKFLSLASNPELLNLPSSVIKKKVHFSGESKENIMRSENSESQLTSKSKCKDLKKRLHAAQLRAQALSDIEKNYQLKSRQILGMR

With O=S(=O)(N[C@@H](CO)Cc1c[nH]c2ccccc12)c1ccc(-c2ccnc3[nH]ccc23)cc1 the Activity [1] was 36.1%, the Activity [2] was > 75% and the Activity [3] was > 75%. For the same compound, the Activity [4] was > 75%, the Activity [5] was > 75% and the Activity [6] was > 75%. The Activity [7] was > 75%, the Activity [8] was > 75% and the Activity [9] was > 75%. For the same compound, the Activity [10] was > 75%, the Activity [11] was > 75% and the Activity [12] was > 75%. The Activity [13] was > 75%, the Activity [14] was > 75% and the Activity [15] was > 75%. For the same compound, the solubility at 24 h [16] was 13.9 µg/mL (≈ 31.1 µM), the Activity [17] was “Non-Toxic” and the Activity [18] was “Non-Toxic”.
